Measurements reported in ChEMBL document CHEMBL2057119, “Small molecules that protect against β-amyloid-induced cytotoxicity by inhibiting aggregation of β-amyloid” (Bioorg Med Chem, 2012).
Active and inactive are the calls of the source.

Columns and labels:
[1] = Cytotoxicity against mouse HT22 cells assessed as viability at 10 uM after 18 hrs by MTT assay; assay type: cell-based, HT-22; details: read-out: Activity
In short: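 HT22 murine hippocampal cells were grown in DMEM with 10% FBS at 37 °C, 5% CO2, and plated at 5×10^3 cells/well. They were switched to plain DMEM and serum-starved for 1 h before exposure to compound at 10 µM for 18 h. MTT solution (5 mg/mL) was added for 4 h at 37 °C. Cells were solubilized in 50% DMF/10% SDS (pH 4.7) for 18 h, absorbance was read at 570/630 nm, and % cytotoxicity was calculated.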

[2] = biological target: T1, Amyloid-beta precursor protein (Homo sapiens, UniProt P05067); test: Inhibition of amyloid beta (1 to 42) fibril formation at 10 uM after 1 hr by ThT spectrofluorometric analysis
In short: (§1)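 ThT diluted to 5 µM in 50 mM glycine buffer was then added. After 10 s of shaking, fluorescence was read at excitation 450 nm and emission 480 nm, as a measure of fibril formation.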

[3] = system: Mus musculus; test: Antialzheimer activity in amyloid beta (1 to 42)-challenged ICR mouse assessed as decrease in escape latency at 100 mg/kg, po measured after 7 days by water maze test; assay type: functional, organism-based; parameters: dose 100 mg/kg
In short: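 Male ICR mice were injected ICV with 50 µL of pre-aggregated Aβ(1–42) at 10 nM. Compound was then supplied for 7 days in pellet feed, each pellet containing 3 mg. Water maze training ran on days 3–7, and escape latency was recorded across training sessions. n = 10, mean ± SEM.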

[4] = biological target: T1, Amyloid-beta precursor protein; test: Inhibition of amyloid beta (1 to 42) aggregation at 2 uM after 2 hrs by SDS-PAGE and PICUP technique
In short: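 Aβ(1–42) was monomerized in HFIP (0.5 mM), dried, and redissolved in DMSO. It was incubated at 25 µM final in PBS (pH 7.3) with compound at 2 µM final for 2 h at 37 °C. Samples were photo-cross-linked (PICUP) with ammonium persulfate and Ru(bpy)3Cl2 using three 1 s irradiations, quenched, and boiled. Products were resolved on a 10–20% tris-tricine gel and silver-stained.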

[5] = system: Mus musculus; test: Antialzheimer activity in ICR mouse assessed as reduction in amyloid beta (1 to 42)-induced spontaneous memory loss at 100 mg/kg, po measured after 2 days by Y-maze test; assay type: functional; parameters: scale not given: the % may be the effect or the level left
In short: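 Aβ(1–42) at 10 nM in PBS (from a 250 µM DMSO stock) was aggregated at 37 °C for 6 days, then injected ICV (50 µL, 2.4 mm depth at bregma) into male ICR mice. Compound was given at 100 mg/kg po once daily, and the Y-maze test was on day 2. Each mouse explored a three-arm maze freely for 8 min. An entry counted when all four limbs were in an arm; spontaneous alternation was scored as three consecutive different-arm entries. n = 10, mean ± SEM.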

[6] = system: Mus musculus; test: Antialzheimer activity in ICR mouse assessed as reduction in amyloid beta (1 to 42)-induced spontaneous memory loss at 100 mg/kg, po measured after 2 days by object recognition task relative to control; assay type: functional; parameters: scale not given: the % may be the effect or the level left
In short: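 Male ICR mice received ICV pre-aggregated Aβ(1–42) at 10 nM (50 µL, 2.4 mm depth at bregma), then compound at 100 mg/kg po once daily. Object recognition ran on days 2–3. Exploration was counted as the nose directed at an object within 2 cm and/or touching it, and objects were cleaned to avoid olfactory cues. Preference index = exploration time for new object / total exploration time. n = 10, mean ± SEM.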

[7] = system: Mus musculus; test: Antialzheimer activity in ICR mouse assessed as increase in amyloid beta (1 to 42)-induced step-through latency at 100 mg/kg, po measured after 3 days by passive avoidance test; assay type: functional
In short: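 Male ICR mice got 50 µL of pre-aggregated Aβ(1–42) by ICV injection at 2.4 mm depth at bregma. The peptide was a 250 µM DMSO stock diluted in PBS to 10 nM and aggregated at 37 °C for 4 days. Oral compound was given at 100 mg/kg once daily, with testing on days 3–4. Training used a 0.25 mA, 3 s shock; step-through latency into the dark compartment was measured 24 h later. n = 10, mean ± SEM, t-test.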

[8] = biological target: T1, Amyloid-beta precursor protein; test: Inhibition of amyloid beta (25 to 35)-induced cell death in mouse HT22 cells at 10 uM after 18 hrs by MTT assay; assay type: cell-based; details: HT-22, values are per cent of control
In short: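 HT22 cells were plated at 5×10^3 cells/well, serum-starved in plain DMEM for 1 h, and pretreated with compound for 1 h. Aβ(25–35) was prepared as a 10 mM DMSO stock, diluted 10-fold in PBS, and aggregated for 1 h at room temperature. It was then added at a final 25 µM, and cells were incubated for 18 h. Viability was measured by MTT (4 h), then solubilization in DMF/SDS and absorbance at 570/630 nm.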

[9] = biological target: T1, Amyloid-beta precursor protein; test: Inhibition of amyloid beta (1 to 42) fibril formation after 1 hr by ThT spectrofluorometric analysis; in short: as §1
[10] = biological target: T1, Amyloid-beta precursor protein; test: Viability of cells treated with amyloid beta (25 to 35) in mouse HT22 cells at 25 uM after 18 hrs by MTT assay; details: HT-22
[11] = system: Mus musculus; test: Antialzheimer activity in po dosed ICR mouse assessed as reduction in amyloid beta (1 to 42)-induced spontaneous memory loss measured after 2 days by object recognition task relative to control; assay type: functional, organism-based
In short: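 ICV pre-aggregated Aβ(1–42) (10 nM, 50 µL) was given to male ICR mice, followed by once-daily oral doses in the 50–200 mg/kg series. The object recognition task ran on days 2–3. Exploration was defined as nose within 2 cm of and/or touching an object. Preference index = new-object exploration time / total exploration time. n = 10, mean ± SEM, t-test.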

[12] = system: Mus musculus; test: Antialzheimer activity in po dosed ICR mouse assessed as reduction in amyloid beta (1 to 42)-induced spontaneous memory loss measured after 2 days by Y-maze test; assay type: functional, organism-based
In short: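 Male ICR mice were injected ICV with 50 µL of Aβ(1–42) (10 nM, aggregated at 37 °C for 6 days). Various oral doses in the 50–200 mg/kg range followed, once daily. On day 2, each mouse moved freely in a three-arm Y-maze for 8 min. An arm entry required all four limbs inside, and spontaneous alternation was derived from the entry sequence. n = 10, mean ± SEM, t-test.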

[13] = system: Mus musculus; test: Antialzheimer activity in po dosed ICR mouse assessed as increase in amyloid beta (1 to 42)-induced step-through latency measured after 3 days by passive avoidance test; assay type: functional, organism-based
In short: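 Male ICR mice received 50 µL of 10 nM Aβ(1–42) ICV at 2.4 mm depth at bregma, after pre-aggregation at 37 °C for 4 days. Oral doses were varied over 50–200 mg/kg, given once daily. Passive avoidance ran on days 3–4 with a 0.25 mA, 3 s training shock. Step-through latency to enter the dark compartment was recorded 24 h after training. n = 10, mean ± SEM, t-test.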

T1 sequence (P05067 whole entry): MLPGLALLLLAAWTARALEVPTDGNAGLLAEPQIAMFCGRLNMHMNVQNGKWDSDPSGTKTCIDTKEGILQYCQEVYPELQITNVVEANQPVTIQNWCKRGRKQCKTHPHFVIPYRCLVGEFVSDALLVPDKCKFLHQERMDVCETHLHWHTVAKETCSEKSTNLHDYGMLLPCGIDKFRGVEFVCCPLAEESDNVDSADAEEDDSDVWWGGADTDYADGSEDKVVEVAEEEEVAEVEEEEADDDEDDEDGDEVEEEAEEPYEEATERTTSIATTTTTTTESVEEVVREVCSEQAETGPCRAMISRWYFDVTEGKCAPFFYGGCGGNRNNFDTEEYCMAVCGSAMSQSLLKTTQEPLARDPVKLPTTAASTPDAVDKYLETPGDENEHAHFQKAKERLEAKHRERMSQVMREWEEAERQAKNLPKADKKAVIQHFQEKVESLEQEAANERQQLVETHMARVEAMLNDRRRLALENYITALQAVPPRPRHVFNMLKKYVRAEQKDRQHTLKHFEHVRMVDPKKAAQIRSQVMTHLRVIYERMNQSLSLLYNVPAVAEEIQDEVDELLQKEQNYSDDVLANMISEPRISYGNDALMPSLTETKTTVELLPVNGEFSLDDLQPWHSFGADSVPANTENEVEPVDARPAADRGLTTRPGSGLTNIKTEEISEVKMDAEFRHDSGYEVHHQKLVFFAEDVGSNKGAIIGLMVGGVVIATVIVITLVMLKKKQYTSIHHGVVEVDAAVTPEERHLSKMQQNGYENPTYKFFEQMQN

Compound | inhibition [2] | viability at 18 h, 10 µM [1] | also measured
COc1cc(/C=C/c2cc(/C=C/c3ccc(O)c(OC)c3)ncn2)ccc1O | 79.3% | 216% | Activity [3]: Active; inhibition [4]: Active; Activity [5]: 67%; Activity [6]: 13%; Time [7]: 118 s; viability, % of control [8]: 103%; IC50 [9]: 3200 nM
H-GSNKGAIIGLC-OH |  |  | viability [10]: 56%
CSc1nc(/C=C/c2ccc(O)c(N(C)C)c2)cc(/C=C/c2ccc(O)c(N(C)C)c2)n1 | 78.6% | 77.3% | 
COc1cc(/C=C/c2cc(O)cc(/C=C/c3ccc(O)c(OC)c3)c2)ccc1O | 79% | 80.9% | 
Oc1cccc(/C=C/c2cccc(/C=C/c3cccc(O)c3)c2)c1 |  | 47% | 
COc1ccc(/C=C/c2cc(/C=C/c3ccc(OC)c(O)c3)nc(SC)n2)cc1O | 75.2% | 78.8% | 
Oc1cccc(/C=C/c2cc(/C=C/c3cccc(O)c3)ncn2)c1 | 14.1% | 142% | 
CN(C)c1ccc(/C=C/c2cccc(/C=C/c3ccc(N(C)C)c(O)c3)c2)cc1O | 56% | 101% | 
CSc1nc(/C=C/c2cccc(O)c2)cc(/C=C/c2cccc(O)c2)n1 |  | 43.7% | 
CN(C)c1ccc(/C=C/c2cc(/C=C/c3ccc(N(C)C)c(O)c3)ncn2)cc1O | 93.7% | 133% | Activity [3]: Active; inhibition [4]: Active; Activity [5]: 67%; Activity [6]: 7%; Time [7]: 118 s; viability, % of control [8]: 76.6%; IC50 [9]: 3400 nM
COc1nc(/C=C/c2cccc(O)c2)cc(/C=C/c2cccc(O)c2)n1 |  | 45.9% | 
Oc1cc(/C=C/c2ccccc2)cc(/C=C/c2ccccc2)c1 | 19.8% |  | 
CN(C)c1cc(/C=C/c2cc(O)cc(/C=C/c3ccc(O)c(N(C)C)c3)c2)ccc1O | 74.2% | 66% | 
COc1nc(/C=C/c2ccc(N(C)C)c(O)c2)cc(/C=C/c2ccc(N(C)C)c(O)c2)n1 | 90.4% | 101% | viability, % of control [8]: 67.4%; IC50 [9]: 800 nM
Oc1ccc(/C=C/c2cc(/C=C/c3ccc(O)cc3)ncn2)cc1 | 64.3% | 104% | 

Further lines, with some results ahead:

inhibition [2] | Compound | viability at 18 h, 10 µM [1] | also measured
71.5% | COc1cc(/C=C/c2cccc(/C=C/c3ccc(O)c(OC)c3)c2)ccc1O | 74.8% | 
55% | COc1nc(/C=C/c2ccc(OC)c(O)c2)cc(/C=C/c2ccc(OC)c(O)c2)n1 | 98.4% | 
19.8% | C(=C\c1cccc(/C=C/c2ccccc2)c1)/c1ccccc1 |  | 
80.7% | Oc1ccc(/C=C/c2cc(O)cc(/C=C/c3ccc(O)cc3)c2)cc1 | 37.4% | IC50 [9]: 1600 nM
74.1% | COc1nc(/C=C/c2ccc(O)c(N(C)C)c2)cc(/C=C/c2ccc(O)c(N(C)C)c2)n1 | 96.6% | viability, % of control [8]: 59%
58.4% | Oc1ccc(/C=C/c2cccc(/C=C/c3ccc(O)cc3)c2)cc1 | 102% | 
63.9% | CN(C)c1cc(/C=C/c2cccc(/C=C/c3ccc(O)c(N(C)C)c3)c2)ccc1O | 95.7% | 
67.4% | CSc1nc(/C=C/c2ccc(O)cc2)cc(/C=C/c2ccc(O)cc2)n1 | 65.3% | 
67.4% | COc1nc(/C=C/c2ccc(O)cc2)cc(/C=C/c2ccc(O)cc2)n1 | 101% | 
83.5% | CN(C)c1cc(/C=C/c2cc(/C=C/c3ccc(O)c(N(C)C)c3)ncn2)ccc1O | 146% | Activity [3]: Active; inhibition [4]: Active; Activity [5]: 67%; Activity [6]: inactive; Time [7]: 118 s; viability, % of control [8]: 85.3%; IC50 [9]: 3700 nM
7.1% | Oc1cccc(/C=C/c2cc(O)cc(/C=C/c3cccc(O)c3)c2)c1 | 59.2% | 
18.8% | COc1nc(/C=C/c2ccccc2)cc(/C=C/c2ccccc2)n1 |  | 
67.6% | COc1cc(/C=C/c2cc(/C=C/c3ccc(O)c(OC)c3)nc(SC)n2)ccc1O | 79% | 
67.9% | COc1ccc(/C=C/c2cccc(/C=C/c3ccc(OC)c(O)c3)c2)cc1O | 69.5% | 
80.9% | COc1ccc(/C=C/c2cc(/C=C/c3ccc(OC)c(O)c3)ncn2)cc1O | 136% | Activity [11]: Dose-dependent effect; Activity [3]: Active; inhibition [4]: Active; Activity [12]: Dose-dependent effect; Activity [5]: 72%; Activity [6]: 7%; Time [7]: 144 s; viability, % of control [8]: 91.8%; IC50 [9]: 2100 nM; Activity [13]: Dose-dependent effect
68% | COc1nc(/C=C/c2ccc(O)c(OC)c2)cc(/C=C/c2ccc(O)c(OC)c2)n1 | 75.2% | 
47.4% | C(=C\c1cc(/C=C/c2ccccc2)ncn1)/c1ccccc1 |  | 
83.3% | CN(C)c1ccc(/C=C/c2cc(O)cc(/C=C/c3ccc(N(C)C)c(O)c3)c2)cc1O | 64.4% | IC50 [9]: 3300 nM
84.5% | COc1ccc(/C=C/c2cc(O)cc(/C=C/c3ccc(OC)c(O)c3)c2)cc1O | 73.5% | IC50 [9]: 1600 nM
11.6% | CSc1nc(/C=C/c2ccccc2)cc(/C=C/c2ccccc2)n1 |  | 
88.8% | CSc1nc(/C=C/c2ccc(N(C)C)c(O)c2)cc(/C=C/c2ccc(N(C)C)c(O)c2)n1 | 85.3% | IC50 [9]: 1100 nM
